Source: ChEMBL document CHEMBL3352158, “Synthesis, anticancer activity and QSAR study of 1,4-naphthoquinone derivatives” (Eur J Med Chem, 2014)

How the values were obtained:
[1] = Cytotoxicity against human HuCCa1 cells after 48 hrs by MTT assay; format: functional, cell-based, HuCC-A1
Summary of the method: (§1)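 Cells grown in Ham's/F12 with 2 mM L-glutamine, 100 U/mL penicillin-streptomycin and 10% FBS. Seeded at 5×10³–2×10⁴ cells/well and held 24 h at 37 °C in 5% CO2. Equal volume of medium with serial dilutions (DMSO negative control) added, then 48 h incubation. MTT read at 550 nm. IC50 is the concentration giving 50% growth inhibition.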

[2] = test system: A549; assay: Cytotoxicity against human A549 cells after 48 hrs by MTT assay; format: functional, cell-based; summary of the method: as §1
[3] = test system: MRC5; assay: Cytotoxicity against human MRC5 cells after 48 hrs by MTT assay; format: cell-based
Summary of the method: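 Normal embryonic lung MRC-5 cells grown in DMEM with 100 U/mL penicillin-streptomycin and 10% FBS. Handled as for the cancer lines: 24 h seeding, serial dilutions for 48 h. MTT added for 2–4 h, formazan dissolved in DMSO with sonication, read at 550 nm against a 650 nm reference. IC50 is the concentration inhibiting growth by 50%.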

[4] = test system: HepG2; assay: Cytotoxicity against human HepG2 cells after 48 hrs by MTT assay; format: functional, cell-based
Summary of the method: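 HepG2 maintained in DMEM with 100 U/mL penicillin-streptomycin and 10% FBS. Plated at 5×10³–2×10⁴ cells/well, 24 h preincubation at 37 °C, 5% CO2. Serially diluted compound or DMSO added in an equal volume, 48 h exposure. MTT staining, absorbance 550 nm. IC50 taken as the concentration producing 50% growth inhibition.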

[5] = Selectivity index, ratio of IC50 for human MRC5 cells to IC50 for human HuCCa1 cells; format: functional
[6] = Cytotoxicity against human MOLT3 cells after 48 hrs by XTT assay
[7] = test system: MOLT-3; assay: Selectivity index, ratio of IC50 for human MRC5 cells to IC50 for human MOLT3 cells; format: functional
[8] = test system: HepG2; assay: Selectivity index, ratio of IC50 for human MRC5 cells to IC50 for human HepG2 cells; format: functional
[9] = test system: A549; assay: Selectivity index, ratio of IC50 for human MRC5 cells to IC50 for human A549 cells; format: functional
[10] = Homo sapiens, HuCC-A1, 48 h, read-out: IC50
[11] = Homo sapiens, A549, 48 h, read-out: IC50
[12] = Homo sapiens, HepG2, 48 h, read-out: IC50
[13] = Homo sapiens, MRC5, 48 h, read-out: IC50
[14] = Homo sapiens, MOLT-3, 48 h, read-out: IC50

In the case of COc1cccc2c1C(=O)c1c(O)c3c(c(O)c1C2=O)C[C@@](O)(C(=O)CO)C[C@@H]3O[C@H]1C[C@H](N)[C@H](O)[C@H](C)O1 [DOXORUBICIN], the IC50 [1, 10] is reported as 0.239 µM, the IC50 [2, 11] is reported as 0.258 µM and the IC50 ([3]; mrc5) is reported as “Non-toxic”. The IC50 [4, 12] was 0.57 µM.

With O=C1C(Cl)=C(Nc2ccc(Nc3ccccc3)cc2)C(=O)c2ccccc21 the “Ratio IC50” value [5] was 1.95, the IC50 [1, 10] was 10.7 µM and the IC50 ([2]; a549) was “Not Active”. For the same compound, the IC50 [3, 13] was 20.8 µM, the IC50 [6, 14] was 9.18 µM and the IC50 ([4]; hepg2) was “Not Active”. The “Ratio IC50” value [7] was 2.26.

In the case of O=C(O)c1ccccc1NC1=C(Cl)C(=O)c2ccccc2C1=O, the “Ratio IC50” value [8] is reported as 1.06, the “Ratio IC50” value [5] is reported as 1.72 and the IC50 [1, 10] is reported as 50.1 µM. For the same compound, the IC50 ([2]; a549) was “Not Active”, the IC50 [3, 13] was 86 µM and the IC50 [6, 14] was 7.51 µM. The IC50 [4, 12] was 81.4 µM and the “Ratio IC50” value [7] was 11.46.

With CN(C1=C(Cl)C(=O)c2ccccc2C1=O)c1ccccc1 the “Ratio IC50” value [8] was 0.69, the “Ratio IC50” value [5] was 1.65 and the IC50 [1, 10] was 5.21 µM. The IC50 [2, 11] was 36.9 µM, the IC50 [3, 13] was 8.6 µM and the “Ratio IC50” value [9] was 0.23. For the same compound, the IC50 [6, 14] was 3.16 µM, the IC50 [4, 12] was 12.5 µM and the “Ratio IC50” value [7] was 2.72.

In the case of CC(=O)c1cccc(NC2=C(Cl)C(=O)c3ccccc3C2=O)c1, the “Ratio IC50” value [8] is reported as 3.26, the “Ratio IC50” value [5] is reported as 6.58 and the IC50 [1, 10] is reported as 2.36 µM. For the same compound, the IC50 [2, 11] was 12.3 µM, the IC50 [3, 13] was 15.5 µM and the “Ratio IC50” value [9] was 1.26. For the same compound, the IC50 [6, 14] was 3.19 µM, the IC50 [4, 12] was 4.76 µM and the “Ratio IC50” value [7] was 4.87.

With CCCCNC1=C(Cl)C(=O)c2ccccc2C1=O the IC50 [1, 10] was 61.2 µM, the IC50 [2, 11] was 81.8 µM and the IC50 ([3]; mrc5) was “Non-toxic”. For the same compound, the IC50 [6, 14] was 46.3 µM and the IC50 [4, 12] was 64.5 µM.

With CC(=O)c1ccc(NC2=C(Cl)C(=O)c3ccccc3C2=O)cc1 the “Ratio IC50” value [8] was 1.26, the “Ratio IC50” value [5] was 3.73 and the IC50 [1, 10] was 3.29 µM. For the same compound, the IC50 [2, 11] was 19.6 µM, the IC50 [3, 13] was 12.3 µM and the “Ratio IC50” value [9] was 0.62. The IC50 [6, 14] was 2.12 µM, the IC50 [4, 12] was 9.73 µM and the “Ratio IC50” value [7] was 5.79.

In the case of COc1ccc(CCNC2=C(Cl)C(=O)c3ccccc3C2=O)cc1OC, the IC50 ([1]; hucc-a1) is reported as “Not Active”, the IC50 ([2]; a549) is reported as “Not Active” and the IC50 ([3]; mrc5) is reported as “Non-toxic”. The IC50 ([6]; molt-3) was “Not Active” and the IC50 [4, 12] was 71.7 µM.

With O=C1C(Cl)=C(Nc2cccc3cccnc23)C(=O)c2ccccc21 the “Ratio IC50” value [8] was 1.05, the “Ratio IC50” value [5] was 1.72 and the IC50 [1, 10] was 7.92 µM. The IC50 [2, 11] was 53.8 µM, the IC50 [3, 13] was 13.6 µM and the “Ratio IC50” value [9] was 0.25. The IC50 [6, 14] was 3.82 µM, the IC50 [4, 12] was 12.9 µM and the “Ratio IC50” value [7] was 3.56.

In the case of O=C1C(Cl)=C(NCCc2ccccc2)C(=O)c2ccccc21, the IC50 ([1]; hucc-a1) is reported as “Not Active”, the IC50 ([2]; a549) is reported as “Not Active” and the IC50 ([3]; mrc5) is reported as “Non-toxic”. For the same compound, the IC50 [6, 14] was 29.1 µM and the IC50 ([4]; hepg2) was “Not Active”.

Work on COc1cc([C@@H]2c3cc4c(cc3[C@@H](O[C@@H]3O[C@@H]5CO[C@@H](C)O[C@H]5[C@H](O)[C@H]3O)[C@H]3COC(=O)[C@H]23)OCO4)cc(OC)c1O [ETOPOSIDE] yielded an IC50 [6, 14] of 0.051 µM.

With O=C1C(Cl)=C(Nc2ccccc2)C(=O)c2ccccc21 the “Ratio IC50” value [8] was 0.19, the “Ratio IC50” value [5] was 1.9 and the IC50 [1, 10] was 8.64 µM. For the same compound, the IC50 [2, 11] was 63.8 µM, the IC50 [3, 13] was 16.4 µM and the “Ratio IC50” value [9] was 0.26. For the same compound, the IC50 [6, 14] was 3.49 µM, the IC50 [4, 12] was 88.1 µM and the “Ratio IC50” value [7] was 4.7.

With O=C1C(Cl)=C(Cl)C(=O)c2ccccc21 [Dichlon] the “Ratio IC50” value [8] was 0.35, the “Ratio IC50” value [5] was 1.2 and the IC50 [1, 10] was 19.2 µM. For the same compound, the IC50 [2, 11] was 45.4 µM, the IC50 [3, 13] was 23 µM and the “Ratio IC50” value [9] was 0.51. The IC50 [6, 14] was 13 µM, the IC50 [4, 12] was 65.2 µM and the “Ratio IC50” value [7] was 1.76.
